We go through 1 compound from ChEMBL document CHEMBL1671864, “First assessment in humans of the safety, tolerability, pharmacokinetics, and ex vivo pharmacodynamic antimalarial activity of the new artemisinin derivative artemisone” (Antimicrob Agents Chemother, 2008).

Molecules are shown by their SMILES.

Series [1] in a line: Half life in healthy human plasma at 40 mg, po administered as two 20 mg immediate release tablets daily for 3 days during 10 hrs overnight fasting state measured after 1 day. In kind it is ADME, organism-based. The method in brief: (§1)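 Healthy Caucasian males took tablets once daily for 3 days with 240 ml water after a 10-h fast. Heparinised blood was drawn predose and at 0.25–14 h after the first and last doses. Plasma parent drug and metabolites M1–M3 were measured by LC/MS-MS (MRM, deuterated internal standard). Noncompartmental analysis gave Cmax observed, t1/2 = 0.693/kel and MRT = AUMC/AUC. Values are geometric means.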

A short description of series [2]: Mean residence time in healthy human at 20 mg, po administered as single ascending doses as solution during 10 hrs overnight fasting state. In kind it is ADME, organism-based. As to conditions: in vivo. The method in brief:
(§2)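 Healthy Caucasian male volunteers, single oral dose with 240 ml water after a 10-h overnight fast. Heparinised venous blood was drawn predose and at 0.25–14 h. Plasma was stored frozen. Parent drug and metabolites M1–M3 were measured by LC/MS-MS (MRM, deuterated internal standard). Noncompartmental analysis gave Cmax observed, t1/2 = 0.693/kel (terminal regression) and MRT = AUMC/AUC. Values are geometric means.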

Series [3] is described as follows: Apparent volume of distribution with respect to the bioavailability in healthy human at 30 mg, po administered as single ascending doses as solution during 10 hrs overnight fasting state. In kind it is ADME, organism-based. The note with it: in vivo, read-out: Vc/F. In short, it runs like this: (§3)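 Single ascending oral doses in healthy Caucasian men, given fasted (10-h overnight) with 240 ml water: 10, 20, 30 or 40 mg as oral solution, or 80 mg as IR tablets. Parent plasma levels by LC/MS-MS over 0.25–14 h. Noncompartmental analysis: kel by terminal-phase least-squares regression, AUC extrapolated to infinity, CL/F = dose/AUC, V/F = CL/F÷kel.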

In series [4] the test system is Plasma. As to the kind of experiment: Ratio of AUC (0 to infinity) in healthy human plasma at 80 mg, po administered as four 20 mg immediate release tablets daily for 3 days during 10 hrs overnight fasting state measured after 1 day to AUC (0 to infinity) in healthy human plasma at 80 mg, po administered as four 20 mg immediate release tablets daily for 3 days during 10 hrs overnight fasting state measured after 3 day. The series is classed as ADME, organism-based. As to conditions: in vivo. In short, it runs like this: (§4)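 Healthy Caucasian men took tablets daily for 3 days with 240 ml water after 10-h fast. Plasma sampled 0.25–14 h after first and last doses, artemisone measured by LC/MS-MS. Accumulation ratio is Cmax or AUC0-∞ after last dose divided by that after first dose. Noncompartmental analysis, geometric means with 95% CI.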

The nature of series [5]: Half life in healthy human plasma at 40 mg, po administered as two 20 mg immediate release tablets daily for 3 days during 10 hrs overnight fasting state measured after 3 day. In kind it is ADME, organism-based. In short, it runs like this:
as §1

The test system of series [6] is Homo sapiens. The experiment in a line: Toxicity in healthy human assessed as decrease in alanine aminotransferase level at 80 mg, po administered daily for 3 days as four 20-mg immediate-release tablets during 10 hrs overnight fasting state measured after 2 days last post treatment. The series is classed as organism-based. The note with it: in vivo, 48 h.
Series [7] has as its system Homo sapiens. The experiment in a line: Toxicity in healthy human assessed as increase in glutamate dehydrogenase level at 80 mg, po administered daily for 3 days as four 20-mg immediate-release tablets during 10 hrs overnight fasting state measured after 24 hrs last post treatment. In kind it is organism-based. The note with it: in vivo.
Series [8] in a line: Half life in healthy human plasma at 10 mg, po administered as single ascending doses as solution during 10 hrs overnight fasting state. The series is classed as ADME, organism-based. In short, it runs like this: as §2
A short description of series [9]: Apparent oral clearance in healthy human at 30 mg, po administered as single ascending doses as solution during 10 hrs overnight fasting state. The series is classed as ADME, organism-based. As to conditions: in vivo. In short, it runs like this:
as §3

The nature of series [10]: Cmax in healthy human plasma at 80 mg, po administered as four 20 mg immediate release tablets daily for 3 days during 10 hrs overnight fasting state measured after 1 day. Further details: dose 80 mg, route oral. In kind it is ADME, organism-based. In short, it runs like this: as §1
Series [11] is described as follows: AUC in healthy human plasma at 80 mg, po administered as four 20 mg immediate release tablets daily for 3 days during 10 hrs overnight fasting state measured after 1 day. In kind it is ADME, organism-based. Set-up: dose 80 mg, time < 10 hr, route oral. The method in brief: (§5)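 Healthy Caucasian males took 40 mg (2×20-mg IR tablets) or 80 mg (4 tablets) orally daily for 3 days after a 10-h fast. Plasma parent drug was measured by LC/MS-MS from predose to 14 h after the first and third doses. Noncompartmental analysis: AUC by log-linear trapezoid extrapolated via kel, CL/F = dose/AUC, V/F = CL/F÷kel, geometric means.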

Series [12] in a line: Tmax in healthy human plasma at 40 mg, po administered as single ascending doses as solution during 10 hrs overnight fasting state. The series is classed as ADME, organism-based. The method in brief: (§6)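 Healthy Caucasian male volunteers, randomized within each dose group against placebo, given a single oral solution with 240 ml water after a 10-h overnight fast. Plasma sampled predose and at 0.25–14 h, quantified by LC/MS-MS (MRM, deuterated internal standard). Tmax read directly from individual noncompartmental concentration–time data.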

A short description of series [13]: Half life in healthy human plasma at 80 mg, po administered as single immediate release tablets during 10 hrs overnight fasting state. In kind it is ADME, organism-based. In short, it runs like this: as §2
Series [14] in a line: Apparent volume of distribution with respect to the bioavailability in healthy human at 10 mg, po administered as single ascending doses as solution during 10 hrs overnight fasting state. In kind it is ADME, organism-based. As to conditions: in vivo, read-out: Vc/F. In short, it runs like this:
as §3

The nature of series [15]: Cmax in healthy human plasma at 20 mg, po administered as single ascending doses as solution during 10 hrs overnight fasting state. Further details: dose 20 mg, route oral. The series is classed as ADME, organism-based. In short, it runs like this: as §2
Series [16] is described as follows: Mean residence time in healthy human at 40 mg, po administered as two 20 mg immediate release tablets daily for 3 days during 10 hrs overnight fasting state measured after 3 day. In kind it is ADME, organism-based. The note with it: in vivo. In short, it runs like this: as §1
Series [17] deals with Plasma. The experiment in a line: Ratio of Ratio of AUC (0 to infinity) in healthy human plasma at 40 mg, po administered as two 20 mg immediate release tablets daily for 3 days during 10 hrs overnight fasting state measured after 1 day to Ratio of AUC (0 to infinity) in healthy human plasma at 40 mg, po administered as two 20 mg immediate release tablets daily for 3 days during 10 hrs overnight fasting state measured after 3 day. In kind it is ADME, organism-based. As to conditions: in vivo. In short, it runs like this:
as §4

Series [18] concerns Homo sapiens. The experiment in a line: Toxicity in healthy human assessed as occurrence of changes in electrocardiogram parameters at 40 mg, po administered daily for 3 days as two 20-mg immediate-release tablets during 10 hrs overnight fasting state. The series is classed as organism-based. The note with it: in vivo. The method in brief: (§7)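 Healthy Caucasian men received single ascending doses (10–40 mg solution, 80 mg tablets) or 3-day daily tablet courses, all fasting, with randomized placebo controls. Supine blood pressure, heart rate and resting 12-lead ECG were recorded before and after dosing.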

Series [19] is described as follows: Tmax in healthy human plasma at 10 mg, po administered as single ascending doses as solution during 10 hrs overnight fasting state. The series is classed as ADME, organism-based. The method in brief:
as §6

Series [20] in a line: Half life in healthy human plasma at 20 mg, po administered as single ascending doses as solution during 10 hrs overnight fasting state. The series is classed as ADME, organism-based. The method in brief: as §2
The nature of series [21]: Half life in healthy human plasma at 40 mg, po administered as single ascending doses as solution during 10 hrs overnight fasting state. The series is classed as ADME, organism-based. The method in brief: as §2
Series [22] deals with Homo sapiens. The experiment in a line: Toxicity in healthy human assessed as occurrence of clinically relevant changes in vital signs at 10 to 80 mg, po administered as single ascending doses during 10 hrs overnight fasting state. In kind it is organism-based. The note with it: in vivo. In short, it runs like this: as §7
Series [23] can be described thus: AUC in healthy human plasma at 80 mg, po administered as four 20 mg immediate release tablets daily for 3 days during 10 hrs overnight fasting state measured after 3 day. The series is classed as ADME, organism-based. Set-up: time < 10 hr, dose 80 mg, route oral. The method in brief: as §5
For series [24], the system named is Homo sapiens. The experiment in a line: Toxicity in healthy human assessed as occurrence of adverse event at 80 mg, po administered daily for 3 days as four 20-mg immediate-release tablets during 10 hrs overnight fasting state. In kind it is organism-based. As to conditions: in vivo. In short, it runs like this:
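3-day daily oral tablet dosing in healthy Caucasian men (8 active, 4 placebo per dose). Adverse events were collected by open questioning and spontaneous report. Severity was graded mild (daily activities unaffected), moderate (some interference) or severe (activities not completed).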

`C[C@H]1[C@H](N2CCS(=O)(=O)CC2)O[C@@H]2O[C@@]3(C)CC[C@H]4[C@H](C)CC[C@@H]1[C@@]24OO3` [ARTEMIFONE]: the half-life in [1] was 3.36 h; in series [5], 4.37 h; in [8], 1.51 h; in series [13], 2.79 h; in series [20], 3.48 h; in series [21], 3.54 h. In addition, the MRT in series [2] was 1.79 h; in [16], 3.74 h. In addition, the Vd/F in series [3] is 26.6 L/kg; in series [14] it was 8.93 L/kg. The Ratio in the series with Plasma [4] was determined as 98.3%; with Plasma [17] it was 104%. Besides, the Activity entry with Homo sapiens [6], in the series on Homo sapiens [7], with Homo sapiens [18], in the series with Homo sapiens [22] and in the series with Homo sapiens [24] was “Non-toxic” throughout. In addition, the CL/F in [9] is 6960 mL/min. The Cmax in series [10] is 155 ng/mL; in [15], 57.3 ng/mL. For the same compound, the results for the AUC at 10 h in [11] and in series [23] were 343 ng·h/mL and 337 ng·h/mL, respectively. Besides, the Tmax came to 0.625 h in series [12] and 0.25 h in [19].

As a reminder, the half-life is how long it takes for the measured level to halve. The MRT is a mean duration of stay, worked out from the concentration-time curve. A word on the CL/F: it is clearance divided by bioavailability, as obtained after extravascular dosing. One may read the Cmax as the peak of the concentration-time curve. By AUC is commonly meant the area under the concentration-time curve, a measure of exposure. Read a low AUC as less exposure. Usually Tmax stands for the time at which the peak concentration occurs.
